Results of several laboratories.
Each line is one published result; the experiments were not run side by side.
Target: Cyclin-dependent kinase 2 (CDK2, Homo sapiens, UniProt P24941)
Technique: competition with immobilised ligand

Compound | assay | conditions | remaining binding [%]
C[C@H]1CCN(c2nccc(-c3cnn4ncccc34)n2)C1 | binding | 1 µM | 95
COc1cnc(Nc2cccc(S(N)(=O)=O)c2)nc1N1CCN(c2ccccc2)CC1 | binding | 1 µM | 98
Nc1ncc2c(n1)-c1c([nH]c3ccc(C#CC4CC4)cc13)CCCC2 | binding | 1 µM | 85
O=C(c1ccc(Nc2ncc(Cl)c(-c3ccc(Cl)s3)n2)cc1)N1CCC(N2CCCC2)CC1 | binding | 1 µM | 27
N#Cc1ccccc1CSc1nnc2c(n1)[nH]c1ccccc12 | binding | 10 µM | 82
C[C@@H]1CN(c2ccc3ncc(-c4ccc5[nH]nc(C6CC6)c5c4)n3n2)C[C@H](C)O1 | binding | 0.5 µM | 84
Nc1cnc(N2CCc3cc(S(=O)(=O)Nc4c(F)cc(Cl)cc4F)cc(N4CCCC4=O)c32)nc1 | cell-free assay | 1 µM | 100
O=C(NCCCN1CCOCC1)c1ccc(Nc2nccc(-c3cc4ccccc4s3)n2)cc1 | binding | 1 µM | 66
O=C(Nc1c[nH]nc1C(=O)NC1CCNCC1)c1cc(F)cc(F)c1 | binding | 1 µM | 98
Cc1cc(C)c(-n2ccn3nc(-c4cccnc4)cc23)cc1NC(=O)c1cc(C#N)cc(S(F)(F)(F)(F)F)c1 | cell-free assay | 0.1 µM | 99
CCN1CCN(Cc2ccc(C(=O)Nc3ccc(C)c(Oc4ccc5c(c4)CC(=O)N5)c3)cc2C(F)(F)F)CC1 | binding | 1 µM | 82
COc1ccc2cc(OCC3(C(=O)O)CN(C(=O)c4ccc(F)cc4)C3)ccc2c1 | cell-free assay | 1 µM | 91
FC(F)(F)Oc1cccc(-c2cnc3ccc(-c4ccncc4)nn23)c1 | cell-free assay | 5 µM | 81
O=C(NCCCN1CCOCC1)c1ccc(Nc2ncc(Cl)c(-c3ccc(Cl)s3)n2)cc1 | binding | 1 µM | 62
Cn1nc(C(F)(F)F)cc1-c1cnc(N2CCc3cc(S(=O)(=O)Nc4c(F)cc(Cl)cc4F)cc(N4CCCC4=O)c32)nc1 | cell-free assay | 1 µM | 100
COc1ncc2cc3ccccc3nc2c1C#N | cell-free assay | 5 µM | 100
